Laboratory results as given in the RNAGym collection of RNA variant scans (doi:10.1126/science.aae0568).
Fewer inactive variants are shown than the library holds.

B1: tRNA (parent)
chain: GUUCCGUUGGCGUAAUGGUAACGCGUCUCCCUCCUAAGGAGAAGACUGCGGGUUCGAGUCCCGUACGGAACG

Variants of: B1
Experiment: yeast fitness relative to wild type (ratio to wild type); higher = fitter; tRNA-Arg(CCU), competitive growth, 37 C, YPD
In short: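 Variants of the tRNA-Arg(CCU) gene were chemically synthesised with a 3% per-site mutation rate across 69 sites and placed at the native genomic locus in Saccharomyces cerevisiae. Six parallel replicates of the pooled strains were competed in YPD at 37°C for 24 hours, and gene amplicons from the start and end populations were read by 100-nucleotide paired-end sequencing. Darwinian fitness relative to wild type was derived from changes in genotype frequencies. Genotypes required ≥ 100 starting reads, and estimates < 0.5 were set to 0.5.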

Row | Variant | yeast fitness
1 | GUUCCGUUGGCGUAAUGGUAACGCGUCACACUCCUAAGGAGAAGACUGCGGGUUCGAGUCCCGUACUGAACG [U28A C30A G67U] | 0.642
2 | GUUCCGUUGGCGUAAUGGUAACGCGUCACGCUCCUAAGGAGAAGACUGCGGGUUCGAGUCCCGUACGGAACG [U28A C30G] | 0.51
3 | GUUCCGUUGGCGUAAUGGUAACGCGUCACUCUCCUAAGGGGAAGACUGCGGGUGCGAGUCCCGUACGGAACG [U28A C30U A40G U54G] | ≤ 0.5
4 | GUUCCGUUGGCGUAAUGGUAACGCGUCACUCUCCUAAGGAGAAGACUGCGGGUUCGAGUCCCGUAUGGAACG [U28A C30U C66U] | ≤ 0.5
5 | GUUCCGUUGGCGUAAUGGUAACGCGUCACCAUUCUACGGAGAAGACUGCAGGUUCGAGUCCCGUUCGGAACG [U28A C31A C33U A37C G50A A65U] | ≤ 0.5
6 | GUUCCGUUGGCGUAAUGGUAACGCGUCACCGUCCUAAGGAGUAGACUGGGGGUUCGAGUCCCGUACUGAACG [U28A C31G A42U C49G G67U] | ≤ 0.5
7 | GUUCCGUUGGCGUAAUGGUAACGCGUCACCGUCCAAAGGAGAAGACAGCGGGUACGAGUCCCGUACGGAACG [U28A C31G U35A U47A U54A] | ≤ 0.5
8 | GUUCCGUUGGCGUAAUGGUAACGCGUCACCGUCCCAAGGAGAAGACUGCGGGUUCGAGUUUCGUACGGAACG [U28A C31G U35C C60U C61U] | ≤ 0.5
9 | GUUCCGUUGGCGUAAUGGUAACGCGUCACCGUCCCAAGGAGAAGACCGCGGGUUCGAGUUUCGUACGGAACG [U28A C31G U35C U47C C60U C61U] | ≤ 0.5
10 | GUUCCGUUGGCGUAAUGGUAACGCGUCACCUUCCUAAGGAGAAGACUGCGGGUUCGAGUCCCGUUCGGAACG [U28A C31U A65U] | 0.546
11 | GUUCCGUUGGCGUAAUGGUAACGCGUCACCUUCUUAAGGAGAAGACUGCGGGUUCGAGUCCCGUACGGAACG [U28A C31U C34U] | ≤ 0.5
12 | GUUCCGUUGGCGUAAUGGUAACGCGUCACCUACCUAAGGAGAAGACUGCGGGUUUGAGUCCCGUACGGAACG [U28A C31U U32A C55U] | ≤ 0.5
13 | GUUCCGUUGGCGUAAUGGUAACGCGUCACCCUACUAAGGAGAAGACUGCGCGUUCGCGUCCCGUACGGAACG [U28A C33A G51C A57C] | ≤ 0.5
14 | GUUCCGUUGGCGUAAUGGUAACGCGUCACCCUGCUAAGGAGAAGACUGCGGGUUCGAGUCCCGUACGGAACG [U28A C33G] | 0.618
15 | GUUCCGUUGGCGUAAUGGUAACGCGUCACCCUGCUUAGGGGAAGACUGCGGGUCCGAGUCCCGUACGGAACG [U28A C33G A36U A40G U54C] | 0.528
16 | GUUCCGUUGGCGUAAUGGUAACGCGUCACCCUGCUAAGGAGACGACUGCGGGUUCGAGUCUCGUACGGUACG [U28A C33G A43C C61U A69U] | ≤ 0.5
17 | GUUCCGUUGGCGUAAUGGUAACGCGUCACCCUGCUAAGGAGACGACUGCGGGUUCGAGUCCCAUACGGAACG [U28A C33G A43C G63A] | 0.524
18 | GUUCCGUUGGCGUAAUGGUAACGCGUCACCCUUCUAAGGAGAAGACUGCGGGUUGGAGUCCCGUACGGAUCG [U28A C33U C55G A70U] | ≤ 0.5
19 | GUUCCGUUGGCGUAAUGGUAACGCGUCACCCUCAUAAGGGGAAGACUGCGGGUUCGAGUCCCGUAAGGAACG [U28A C34A A40G C66A] | ≤ 0.5

Row | Variant | yeast fitness
20 | GUUCCGUUGGCGUAAUGGUAACGCGUCACCCUCGUAAGGAGAAGACUGGGGGUUCGAGUCCCGUACGGAACG [U28A C34G C49G] | ≤ 0.5
21 | GUUCCGUUGGCGUAAUGGUAACGCGUCACCCUCGUAAGCAGAAGACUGCGGGUUCGGGUCCCGUAUGGAACG [U28A C34G G39C A57G C66U] | ≤ 0.5
22 | GUUCCGUUGGCGUAAUGGUAACGCGUCACCCUCUUAAGGAGAAGACUGCGGGUUCGAGUCCCGUACGGAACG [U28A C34U] | 0.553
23 | GUUCCGUUGGCGUAAUGGUAACGCGUCACCCUCUUAAGGAGAAGUCUGCGGGUUCGAGUCCAGUACGGAACG [U28A C34U A45U C62A] | ≤ 0.5
24 | GUUCCGUUGGCGUAAUGGUAACGCGUCACCCUCUUAAGGAGAAGACUGCGGGUUCGAGUCUCGUACGGAACG [U28A C34U C61U] | 0.554
25 | GUUCCGUUGGCGUAAUGGUAACGCGUCACCCUCUUAAGGAGAAGACUGCGGAUUCGAGUCCCGUACGGAACG [U28A C34U G52A] | ≤ 0.5
26 | GUUCCGUUGGCGUAAUGGUAACGCGUCACCCUCUUAAGGAGAAGACCGCGGGUUCGAGUUCCGUACGGAACG [U28A C34U U47C C60U] | ≤ 0.5
27 | GUUCCGUUGGCGUAAUGGUAACGCGUCACCCUCCUAAGGAGAAGAAUGCGGGUUCGAGUUCCGUAUGGAACG [U28A C46A C60U C66U] | ≤ 0.5
28 | GUUCCGUUGGCGUAAUGGUAACGCGUCACCCUCCUAAGGAGAAGAGUGCGGGUUCAAGUCCCGUACGGAACG [U28A C46G G56A] | 0.676
29 | GUUCCGUUGGCGUAAUGGUAACGCGUCACCCUCCUAAGGAGAAGACUGAGGGUUCGAGUCCCGUACGGAACG [U28A C49A] | 0.644
30 | GUUCCGUUGGCGUAAUGGUAACGCGUCACCCUCCUAAGGAGAAGACUGAGGGUUCGAGUCCCGUCCGGAACG [U28A C49A A65C] | 0.528
31 | GUUCCGUUGGCGUAAUGGUAACGCGUCACCCUCCUAAGGAGAAGACUGGGGGUUCGAGUCCCGUACGGAACG [U28A C49G] | 0.818
32 | GUUCCGUUGGCGUAAUGGUAACGCGUCACCCUCCUAAGGAGAAGACUGUGGGUUCGAGUCCCGUACGGAACG [U28A C49U] | 0.804
33 | GUUCCGUUGGCGUAAUGGUAACGCGUCACCCUCCUAAGGAGAAGACUGUGGGUUGGAGUCCCGUACGGAACG [U28A C49U C55G] | ≤ 0.5
34 | GUUCCGUUGGCGUAAUGGUAACGCGUCACCCUCCUAAGGAGAAGACUGUGGGUGCGAGUCCCGUACGGAACG [U28A C49U U54G] | ≤ 0.5
35 | GUUCCGUUGGCGUAAUGGUAACGCGUCACCCUCCUAAGGAGAAGACUGUGGGUGCGAGUCCUGUACGGAACG [U28A C49U U54G C62U] | ≤ 0.5
36 | GUUCCGUUGGCGUAAUGGUAACGCGUCACCCUCCUAAGGAGAAGACUGCGGGUUGGAGUCCCGUAUGGAACG [U28A C55G C66U] | ≤ 0.5
37 | GUUCCGUUGGCGUAAUGGUAACGCGUCACCCUCCUAAGGAGAAGACUGCGGGUUCGAGUUCCGUACGGAACG [U28A C60U] | 0.64
